Laboratory results published in ChEMBL document CHEMBL3580660, “Synthesis and Biological Evaluation of Novel Olean-28,13β-lactams as Potential Antiprostate Cancer Agents” (J Med Chem, 2015).
Calls of active or inactive are those of the source. The calls are words filed in the database; no cut-off is given here.

Key:
[1] = Antiproliferative activity against human BxPC3 cells after 72 hrs by CCK8 assay; type: functional, cell-based; settings: BXPC-3, 72 h
How it was run: (§1)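 CCK-8 assay: DU-145, H460, Bxpc-3, BEL-7404 and nontumor WPMY-1 cells seeded at 5 × 10^3 cells/well in 10% FCS DMEM overnight, then exposed in triplicate to 0.041−10 μM for 72 h. CCK-8 added for final 30 min, absorbance 450 nm; inhibition relative to medium-only controls after background subtraction; IC50 as concentration giving 50% inhibition.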

[2] = Antiproliferative activity against human H460 cells after 72 hrs by CCK8 assay; type: functional, cell-based; settings: NCI-H460, 72 h; how it was run: as §1
[3] = Antiproliferative activity against human Bel7404 cells after 72 hrs by CCK8 assay; type: functional, cell-based; settings: BEL-7404, 72 h; how it was run: as §1
DU-145 [4] = assay: Antiproliferative activity against human DU145 cells after 72 hrs by CCK8 assay; type: functional, cell-based; settings: DU-145, 72 h; how it was run: as §1
[5] = Antiproliferative activity against human WPMY-1 cells after 72 hrs by CCK8 assay; type: functional, cell-based; settings: WPMY-1, 72 h; how it was run: as §1
DU-145 [6] = assay: Antiproliferative activity against human DU145 cells at 2 uM after 72 hrs by CCK8 assay; type: functional
How it was run: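 DU-145 screening at single concentration 2 μM for 72 h, proliferation by CCK-8 (cells 5 × 10^3/well in 10% FCS DMEM). Percent inhibition vs untreated, background-corrected; mean ± SD from three independent experiments.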

Q: For CC1(C)CC[C@]2(C(=O)n3ccnc3)CC[C@]3(C)[C@H](C(=O)C=C4[C@@]5(C)C=C(C#N)C(=O)C(C)(C)[C@@H]5CC[C@]43C)[C@@H]2C1, which IC50 [1] is on record?
A: 1500 nM

Q: What about the IC50 [2] of the same compound?
A: 420 nM

Q: What about the IC50 [3] of the same compound?
A: 990 nM

Q: And the IC50 (DU-145 [4])?
A: 690 nM

Q: And the IC50 [5]?
A: 2090 nM

Q: What does the source list for CC1(C)CC[C@]23CC[C@@]4(C)[C@]5(C)CC[C@H]6C(C)(C)C(=O)C(C#N)=C[C@]6(C)C5=CC(=O)[C@@]4([C@@H]2C1)N(C(C)(C)C)C3=O?
A: IC50 [1]: 660 nM; inhibition (DU-145 [6]): Active; IC50 [2]: 430 nM; IC50 [3]: 1140 nM; IC50 (DU-145 [4]): 960 nM; IC50 [5]: 9600 nM

Q: Which inhibition at 2 µM (DU-145 [6]; DU-145, 72 h) does the source give for CC1(C)CC[C@]2(C(=O)NC3CCCCC3)CC[C@]3(C)[C@H](C(=O)C=C4[C@@]5(C)C=C(C#N)C(=O)C(C)(C)[C@@H]5CC[C@]43C)[C@@H]2C1 here?
A: 53%

Q: For CCCCN1C(=O)[C@]23CCC(C)(C)C[C@H]2[C@]12C(=O)C=C1[C@@]4(C)C=C(C#N)C(=O)C(C)(C)[C@@H]4CC[C@@]1(C)[C@]2(C)CC3, which inhibition (DU-145 [6]) is on record?
A: Active

Q: With CCCN1C(=O)[C@]23CCC(C)(C)C[C@H]2[C@]12C(=O)C=C1[C@@]4(C)C=C(C#N)C(=O)C(C)(C)[C@@H]4CC[C@@]1(C)[C@]2(C)CC3 as the compound, how does the inhibition (DU-145 [6]) read?
A: Active

Q: For CC1(C)CC[C@]23CC[C@@]4(C)[C@]5(C)CC[C@H]6C(C)(C)C(=O)C(C#N)=C[C@]6(C)C5=CC(=O)[C@@]4([C@@H]2C1)N(CCc1ccccc1)C3=O, which inhibition (DU-145 [6]) is on record?
A: Active

Q: With CC1(C)CC[C@]23CC[C@@]4(C)[C@]5(C)CC[C@H]6C(C)(C)C(=O)C(C#N)=C[C@]6(C)C5=CC(=O)[C@@]4([C@@H]2C1)N(CCO)C3=O as the compound, how does the inhibition (DU-145 [6]) read?
A: Active

Q: Which inhibition (DU-145 [6]) does the source give for CCN1C(=O)[C@]23CCC(C)(C)C[C@H]2[C@]12C(=O)C=C1[C@@]4(C)C=C(C#N)C(=O)C(C)(C)[C@@H]4CC[C@@]1(C)[C@]2(C)CC3 here?
A: Active

Q: For CCCCCCN1C(=O)[C@]23CCC(C)(C)C[C@H]2[C@]12C(=O)C=C1[C@@]4(C)C=C(C#N)C(=O)C(C)(C)[C@@H]4CC[C@@]1(C)[C@]2(C)CC3, which inhibition (DU-145 [6]) is on record?
A: Active

Q: With CN1C(=O)[C@]23CCC(C)(C)C[C@H]2[C@]12C(=O)C=C1[C@@]4(C)C=C(C#N)C(=O)C(C)(C)[C@@H]4CC[C@@]1(C)[C@]2(C)CC3 as the compound, how does the inhibition (DU-145 [6]) read?
A: Active
